Laboratory results as given in ChEMBL document CHEMBL1147412, “Synthesis and biological activity of new quinoxaline antibiotics of echinomycin analogues” (Bioorg Med Chem Lett, 2004).
Converted amounts (≈) assume the structure as drawn.

Legend:
PANC-1 = assay: Inhibitory activity against growth of PANC-1 tumor cell line was determined by MTT assay; assay type: functional, cell-based; conditions: Homo sapiens
In short: (§1)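 Exponentially growing cells seeded at 2 × 10^4 ~ 5 × 10^4 cells/well in RPMI-1640, drug-treated, then incubated 72 h. MTT (5 mg/mL stock) added, 4 h at 37 °C. Formazan dissolved in DMSO at rt, absorbance read at 540 nm. IC50 from plot of log drug concentration versus growth rate of treated cells.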

B16 = assay: Inhibitory activity against growth of B16 mouse melanoma cell line was determined by MTT assay; assay type: functional, cell-based; in short: as §1
HT-29 [1] = assay: Inhibitory activity against growth of HT-29 colon tumor cell line was determined by MTT assay; assay type: functional, cell-based; conditions: Homo sapiens; in short: as §1
BeWo = assay: Inhibitory activity against growth of BeWO placental tumor cell line was determined by MTT assay; assay type: functional, cell-based; conditions: Homo sapiens; in short: as §1
HT-29 [2] = assay: Percentage of apoptotic HT-29 cells after 24 H treatment with 10 ug/mL concentration of compound; assay type: functional, Homo sapiens
In short: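 HT-29 cells exposed to compound at 10 μg/mL for 24 h. Apoptotic cell percentage measured by flow cytometry (FACScan). Mean ± SEM of at least three separate experiments.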

SMILES | IC50 (PANC-1) [µg/mL] | IC50 (B16) [µg/mL] | IC50 (HT-29 [1]) [µg/mL] | IC50 (BeWo) [µg/mL] | Apoptotic cells (HT-29 [2]) [%]
CC(C)[C@H]1C(=O)OC[C@@H](NC(=O)c2cnc3ccccc3n2)C(=O)N[C@@H](C)C(=O)N(C)[C@H]2C[S+]([O-])C[S+]([O-])C[C@@H](C(=O)N1C)N(C)C(=O)[C@H](C)NC(=O)[C@H](NC(=O)c1cnc3ccccc3n1)COC(=O)[C@H](C(C)C)N(C)C2=O (stereo not given in full) | > 20 | > 20 | > 20 | > 20 | –
CC(C)[C@H]1C(=O)OC[C@@H](NC(=O)c2cnc3ccccc3n2)C(=O)N[C@@H](C)C(=O)N(C)[C@H]2CS(=O)(=O)CS(=O)(=O)C[C@@H](C(=O)N1C)N(C)C(=O)[C@H](C)NC(=O)[C@H](NC(=O)c1cnc3ccccc3n1)COC(=O)[C@H](C(C)C)N(C)C2=O | > 20 | > 20 | > 20 | > 20 | –
CC(C)[C@@H]1NC(=O)[C@@H]2CSCSC[C@H](NC(=O)[C@H](C)NC(=O)[C@H](NC(=O)c3cnc4ccccc4n3)COC1=O)C(=O)N[C@@H](C(C)C)C(=O)OC[C@@H](NC(=O)c1cnc3ccccc3n1)C(=O)N[C@@H](C)C(=O)N2 | > 20 | > 20 | > 20 | > 20 | –
CC(C)[C@@H]1NC(=O)[C@@H]2CS(=O)(=O)CS(=O)(=O)C[C@H](NC(=O)[C@H](C)NC(=O)[C@H](NC(=O)c3cnc4ccccc4n3)COC1=O)C(=O)N[C@@H](C(C)C)C(=O)OC[C@@H](NC(=O)c1cnc3ccccc3n1)C(=O)N[C@@H](C)C(=O)N2 | > 20 | > 20 | > 20 | > 20 | –
CC(C)[C@H]1C(=O)OC[C@@H](NC(=O)c2cnc3ccccc3n2)C(=O)N[C@@H](C)C(=O)N(C)[C@H]2CSC[S+]([O-])C[C@@H](C(=O)N1C)N(C)C(=O)[C@H](C)NC(=O)[C@H](NC(=O)c1cnc3ccccc3n1)COC(=O)[C@H](C(C)C)N(C)C2=O (stereo not given in full) | > 20 | > 20 | > 20 | > 20 | –
CS[C@H]1SC[C@H]2C(=O)N(C)[C@@H](C(C)C)C(=O)OC[C@@H](NC(=O)c3cnc4ccccc4n3)C(=O)N[C@@H](C)C(=O)N(C)[C@@H]1C(=O)N(C)[C@@H](C(C)C)C(=O)OC[C@@H](NC(=O)c1cnc3ccccc3n1)C(=O)N[C@@H](C)C(=O)N2C [ECHINOMYCIN] | 1.8 (≈ 1.63 µM) | 0.4 (≈ 0.363 µM) | 2.2 (≈ 2 µM) | 1 (≈ 0.908 µM) | 47.5
CC(C)[C@H]1C(=O)OC[C@@H](NC(=O)c2cnc3ccccc3n2)C(=O)N[C@@H](C)C(=O)N(C)[C@H]2CSCSC[C@@H](C(=O)N1C)N(C)C(=O)[C@H](C)NC(=O)[C@H](NC(=O)c1cnc3ccccc3n1)COC(=O)[C@H](C(C)C)N(C)C2=O | 4 (≈ 3.63 µM) | 1.4 (≈ 1.27 µM) | 5 (≈ 4.54 µM) | 2.7 (≈ 2.45 µM) | 28.9
